CHRM5 PAM = human M5 muscarinic receptor positive allosteric modulators, primary screen, CHO-K1 cells, Fluo-8 calcium fluorescence; Muscarinic acetylcholine receptor M5 (Homo sapiens), P08912; 0.3% of 360,000 active; CHO-K1 hM5, ACh EC20 PAM; 0% = ACh EC20, 100% = ACh EC100; activation, % at 3 µM;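 active = activation above the run cutoff, the mean activation of all test compounds plus 3 SD, cut at about 18% in these data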
Target sequence (P08912 whole entry, looked up): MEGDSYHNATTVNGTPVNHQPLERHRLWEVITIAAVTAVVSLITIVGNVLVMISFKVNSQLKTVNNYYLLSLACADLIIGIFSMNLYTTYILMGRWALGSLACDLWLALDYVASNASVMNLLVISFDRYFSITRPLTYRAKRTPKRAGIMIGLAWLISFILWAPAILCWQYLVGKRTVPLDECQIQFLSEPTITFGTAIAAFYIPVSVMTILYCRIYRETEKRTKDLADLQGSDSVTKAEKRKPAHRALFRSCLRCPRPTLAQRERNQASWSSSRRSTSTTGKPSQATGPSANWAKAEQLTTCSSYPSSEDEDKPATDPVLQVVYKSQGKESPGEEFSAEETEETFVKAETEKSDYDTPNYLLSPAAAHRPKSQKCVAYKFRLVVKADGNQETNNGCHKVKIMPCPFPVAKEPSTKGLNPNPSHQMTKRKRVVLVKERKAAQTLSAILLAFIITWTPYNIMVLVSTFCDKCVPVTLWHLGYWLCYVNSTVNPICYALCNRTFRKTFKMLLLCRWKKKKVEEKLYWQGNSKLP
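system = human M5 receptor in CHO-K1 cells | reagent = EC20 acetylcholine as agonist stimulus | compound dosing = single-point, 3 µM nominal | incubation = Fluo-8 loading 80 min at 37 °C plus 30 min room temperature | detection = Fluo-8 calcium dye fluorescence, kinetic read | benchmarks = low control EC20 acetylcholine (0%), high control EC100 acetylcholine (100%)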
CHRM4 agonist = human M4 muscarinic receptor agonists, primary screen, CHO-K1 cells, Fluo-8 calcium fluorescence. Muscarinic acetylcholine receptor M4 (Homo sapiens), P08173. CHO-K1 hM4/Gqi5; vehicle 0%, full acetylcholine response 100%. activation, % at 3 µM. 0.14% of 360,000 active;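 active = activation above the run mean over all test wells plus 3 SD, cut at about 32% in these data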;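 note: peak over basal fluorescence ratio per well then scaled between controls; 0% = DMSO wells and 100% = acetylcholine at EC100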
M4 antag = human M4 muscarinic receptor antagonists, primary screen, CHO cells, Fluo-8 calcium fluorescence; Muscarinic acetylcholine receptor M4 (Homo sapiens), P08173; CHO-hM4 cells, ACh EC80; inhibition, % at 3 µM; 0.73% of 360,000 active; AID 624125, 2012;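 active = inhibition above its plate's cutoff, the mean inhibition of sample wells plus 3 SD, cut at about 27% in these data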;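 note: 0% = acetylcholine EC80 with DMSO and 100% = DMSO without agonist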
M5 ag = human M5 muscarinic receptor agonists, primary screen, CHO-K1 cells, Fluo-8 calcium fluorescence | Muscarinic acetylcholine receptor M5 (Homo sapiens), P08912 | CHO-K1 hM5 cells; 0% DMSO wells, 100% maximal acetylcholine response | activation, % at 3 µM | 0.19% of 360,000 active;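 active = activation above the run's mean over test compounds plus 3 SD, cut at about 23% in these data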;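 note: signal is peak over basal fluorescence ratio across the kinetic read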
CHRM5 antagonist = human M5 muscarinic receptor antagonists, primary screen, CHO cells, Fluo-8 calcium fluorescence. Muscarinic acetylcholine receptor M5 (Homo sapiens), P08912. CHO-hM5 cells, ACh EC80. inhibition, % at 3 µM. 0.59% of 360,000 active. AID 624040, 2012;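 active = inhibition above a per-plate cutoff, the mean of that plate's test compounds plus 3 SD, cut at about 27% in these data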;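 note: 0% = acetylcholine EC80 with DMSO and 100% = DMSO without agonist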
M4 PAM = human M4 muscarinic receptor positive allosteric modulators, primary screen, CHO-K1 cells, Fluo-8 calcium fluorescence; Muscarinic acetylcholine receptor M4 (Homo sapiens), P08173; CHO-K1 hM4/Gqi5, ACh EC20; 0% = ACh EC20, 100% = maximal ACh; activation, % at 3 µM; 0.4% of 360,000 active;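 active = activation above its plate's cutoff, the mean activation of sample wells plus 3 SD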
* = called active by the depositor. Compounds with a hit are over-represented: about 1.9% of the library has one in this group of screens.

SMILES	CHRM5 PAM	CHRM4 agonist	M4 antag	M5 ag	CHRM5 antagonist	M4 PAM
Oc1ccc2sc(-c3ccccc3O)c(-c3ccc(OCCN4CCCCC4)cc3)c2c1	-8.4	61.4*	43.2*	6.7	18.0	-13.1
CCC(=O)Nc1cccc2c1C(=O)N(C)C2=O	3.4	-0.2	-5.8	-1.5	-9.2	10.4
O=C(Nc1cccnc1)Nc1ccccc1Cl	-2.8	0.1	-4.6	0.9	-0.1	8.9
Cc1ccc(-n2c(SCC(=O)Nc3ccc(Cl)cc3)nc(O)cc2=O)cc1	-5.7	0.3	-4.2	-8.6	31.5*	2.2
O=C(COC(=O)Cc1ccc(Cl)cc1)NCc1cccs1	-2.9	1.0	4.5	-0.5	3.9	-1.0
O=c1[nH]c(C2CCN(S(=O)(=O)c3ccc([N+](=O)[O-])cc3)CC2)nc2c1nnn2Cc1ccccc1	4.2	2.1	7.1	-2.8	5.8	-2.0
Cc1csc(NC(=O)C2CCN(S(=O)(=O)c3ccc4c(c3)oc(=O)n4C)CC2)n1	-4.1	7.1	-15.0	2.4	-0.4	1.3
CCOC(=O)C1=C(C)N(CC(C)C)C(=O)C1	0.6	1.7	-10.0	1.6	6.5	22.2*
CN(C)CCNc1nc2c(c(=O)[nH]c(=O)n2C)n1CCOc1ccccc1	-1.9	-0.5	-7.1	-3.7	13.7	2.6
C[C@@H]1CN([C@@H](C)CO)C(=O)c2cc(NC(=O)c3ccccc3)ccc2O[C@@H](C)CCCCO[C@@H]1CN(C)Cc1ccc(C(F)(F)F)cc1	13.1	-1.1	-11.2	1.6	-14.4	1.9
C[C@@H](NC(=O)Cn1cnc2c(OCc3ccccc3)ncnc21)c1cccc2ccccc12	2.8	14.0	57.5*	6.3	-4.4	55.6*
CC(C)c1ccc(NC(=O)C2CC(=O)N(C3CCCC3)C2)cc1 (stereo unspecified)	-2.6	4.1	-19.1	-3.5	5.6	18.3*
O=C(CC1C=CCC1)Nc1ccccc1 (stereo unspecified)	20.5*	0.9	-8.8	2.5	-6.0	8.5
CC1CCCCN1S(=O)(=O)c1cccc2nonc12 (stereo unspecified)	-1.6	0.2	-8.0	-4.7	-2.6	3.2
CC12CCC(=O)C=C1CCC1C2CCC2(C)C(c3csc(N)n3)CCC12 (stereo unspecified)	-35.1	18.6	46.9*	-3.6	18.9	-14.9
CCN1CCN(c2ccc(S(=O)(=O)N3CCOCC3)cc2NC(=O)/C=C/c2cccc(OC)c2OC)CC1	8.0	1.0	-7.7	1.8	-5.6	16.5
CCCCN(C(=O)c1ccc([N+](=O)[O-])o1)c1c(N)n(CCCC)c(=O)[nH]c1=O	8.0	1.1	-10.9	1.1	-6.6	8.7
Cc1c(O)nc(SCC(=O)Nc2ccc3c4c(cccc24)CC3)n(-c2ccccc2)c1=O	2.3	1.9	10.8	-2.3	2.2	-0.2
CSc1nc(SC(C)C(=O)O)c2c3c(sc2n1)COC(C)(C)C3 (stereo unspecified)	7.2	0.0	-4.7	-2.2	2.4	8.2
CC(=O)c1cccc(NC(=O)c2ccccc2OCc2ccc(F)cc2)c1	-9.5	4.2	-0.8	-4.9	31.7*	-7.7
COC(=O)[C@@]1(Cc2ccc(F)cc2)[C@H]2c3cc(C(=O)N4CCCC4)n(CCN4CCNC4=O)c3C[C@H]2CN1C(=O)c1ccccc1	11.9	0.9	-11.2	1.2	-15.9	8.7
COc1ccc(S(=O)(=O)N2CCSCC2)cc1C(N)=O	7.0	2.1	-5.8	-1.6	-6.1	14.1*
CCOc1ccc(-c2nc(CSCC(=O)N3CCN(c4cccc(OC)c4)CC3)c(C)o2)cc1	-19.9	20.4	2.8	7.0	27.2*	-11.4
CCN(c1ccccc1)S(=O)(=O)c1ccc(Cl)nc1	8.9	-0.4	1.0	-9.4	1.8	-0.3
CCCCNc1nnc(CCn2nc(C)c(Br)c2C)s1	6.2	0.5	-6.2	-2.4	4.6	16.5
SMILES	CHRM5 PAM	CHRM4 agonist	M4 antag	M5 ag	CHRM5 antagonist	M4 PAM
O=C(NCc1ccco1)C1C(=O)Nc2ccccc2C(=O)N1C1CCCCC1 (stereo unspecified)	-0.3	1.6	4.1	0.6	5.4	2.8
CSc1nnc(-c2cccc(C)c2)n1N	6.9	0.7	3.0	0.0	-1.2	32.1*
O=C(c1cccs1)N1CCN(C23CC4CC(CC(C4)C2)C3)CC1	-6.4	1.8	40.0*	-6.9	-13.7	-17.1
CC1CCC(C(C)C)C(OC(=O)C[n+]2cc(-c3ccc(Cl)cc3)n3c2CCC3)C1 (stereo unspecified)	-36.2	0.5	28.7*	-17.8	53.4*	-34.9
CCN(CC)c1ccc(C(=O)NC(=S)N2CCN(Cc3ccc4c(c3)OCO4)CC2)cc1	-3.5	-0.5	-5.8	-8.0	-5.0	-3.3
CCn1c(=Nc2ccc(N3CCOCC3)cc2)ccc2ccccc21	-23.5	0.9	-1.7	10.9	67.0*	0.2
CC(OC(=O)C1CCCCC1)C(=O)Nc1ccc(S(N)(=O)=O)cc1 (stereo unspecified)	1.1	0.9	-24.6	0.0	-11.5	22.4*
CNc1sc(C(=O)c2cccs2)c(N)c1-c1nc2ccccc2s1	6.0	2.2	34.0*	2.0	19.9	1.2
O=c1oc2cc(O)ccc2cc1-c1nc2ccccc2o1	-20.5	40.7*	21.6	26.9*	20.1	-14.4
COc1ccc2[nH]c3c(N4CCc5ccccc5C4)ncnc3c2c1	-17.7	25.5	19.4	2.4	7.8	-15.0
Cc1nc2ccccc2n1CC(=O)c1ccccc1	12.8	1.9	-0.7	5.3	-1.5	-2.5
CCOC(=O)c1oc2ccc(CNCCO)c(Cl)c2c1C	1.7	1.1	-0.9	-4.1	-2.2	2.1
C=CCN1[C@@H](Cc2ccccc2)COc2cc(N3CCSCC3)ccc2S1(=O)=O	-6.1	1.3	-7.1	-0.4	2.2	-4.2
Cc1cc(Br)ccc1NC(=O)CNC(=O)CN1C(=O)NC2(CCCCCC2)C1=O	-3.2	2.3	-0.6	1.2	6.8	-0.7
CCNc1nc(=S)nc(NC(C)C)[nH]1	18.1*	0.1	-2.1	2.1	-8.2	10.6

Compound activity (PubChem)
